GalR3 antagonist = human GalR3 antagonism; O60755; HEK293 GalR3-CNG cAMP membrane potential fluorescence; galR3 body fused to GalR1 C-terminus; inhibition, % at 3 µM; 0.44% of 360,000 active;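 active means inhibition above the screen-wide average plus 3 SD, cut at about 13% in these data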;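 further: forskolin and galanin both at EC90 stimulate the cells; cAMP rise reported by CNG channel membrane potential dye signal; 0% = forskolin plus galanin with DMSO and 100% = forskolin alone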
Rin1-Abl PPI inh = blocks binding of human Rin1 to Abl; P00519+Q13671; AID 588664; 0.4% of 360,000 active; inhibition, % at 7.35 µM; TR-FRET Rin1/Abl binding, biochemical; in the data active means inhibition above about 5%, passing the limit was not always enough
ARFGAP1 inh = inhibitors of rat ARFGAP1 | 0.26% of 360,000 active | Q62848 | inhibition, % at 16.5 µM | Arfgap1-stimulated ARF1 GTP hydrolysis, GDP FP detection | AID 651572;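 active means inhibition above a per-plate limit, mean inhibition of low control wells plus 3 SD, cut at about 25% in these data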;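 further: 0% = DMSO wells with enzyme and 100% = wells lacking Arfgap1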
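system = rat Arfgap1 catalytic domain, aa 1-136 | technique = FP, GDP Alexa 633 tracer displaced from anti-GDP antibody, 620/688 nm | compound = one concentration, 16.5 µM, DMSO 1.26% | medium = HEPES-based buffer, pH 7.5 | timing = compound-enzyme preincubation 20 min, reaction 120 min, detection 60 min, 25 °C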
ASAP1 inh = blocks human ASAP1-stimulated Arf1 GTP hydrolysis | Q9ULH1 | GDP FP detection | inhibition, % at 16.5 µM | 0.19% of 360,000 active | AID 624377; in the data active means inhibition above about 25%;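 further: 0% = vehicle with enzyme and substrate and 100% = no enzyme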
Rin1 Abl conf = confirmation of inhibitors of human Rin1-Abl interaction. shares compounds with Rin1-Abl PPI inh. TR-FRET Rin1-Abl binding, purified proteins. inhibition, % at 7.35 µM. 49% of 1,300 active
GFP quencher = counter-screen for Rin1-Abl inhibitors: GFP fluorescence quenchers | inhibitors/quenchers counterscreen | shares compounds with Rin1-Abl PPI inh | 8.5% of 1,300 active | inhibition, % at 6.75 µM;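 further: ABL1-eGFP fusion protein alone without its partner RIN1-SBP; 0% = protein with vehicle and 100% = wells lacking protein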
GFP quench dose = counter-screen for Rin1-Abl inhibitors: GFP quenchers, dose response; shares compounds with Rin1-Abl PPI inh; GFP fluorescence interference/quenching counterscreen; AID 602182; 230 tested, under 10 active; IC50, µM; call rule not given here;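 further: ABL1-eGFP fusion protein alone without its RIN1 binding partner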
Numbers without * were called inactive; . = no result given; ! = not active in a repeat. Shown are actives, neighbours in structure and some others; about 1.2% of the full set was active somewhere. Unless noted, no stated cut-off is given here; in the data, active means inhibition above about 6.5%; inactive means the rest.

SMILES | GalR3 antagonist | Rin1-Abl PPI inh | ARFGAP1 inh | ASAP1 inh | Rin1 Abl conf | GFP quencher | others
Cc1cc(N=Nc2ccc(C)c(N=Nc3cc(C)c(N)cc3N)c2)c(N)cc1N | -9 | -13 | 25* | 16 | . | .
COCCN1CCCc2nc(-c3ccc(Br)cc3)ccc21 | -5 | . | -3 | -3 | . | .
COC(=O)C1=C(C)N(C)C(=NCC2CC2)NC1c1cccc(C(F)(F)F)c1 (stereo not given) | -7 | . | -5 | -4 | . | .
CN1CCCCC(NC(=O)c2ccc(F)cc2)C1=O (stereo not given) | -2 | . | 7 | -12 | . | .
N#C/C(=C\c1cc(O)c(O)c(O)c1)C(N)=O | -3 | 49* | 1 | 1 | 49* | 20*
COCCNC(=O)c1cc(-c2ccccn2)nc2ccc(S(=O)(=O)N3CCC(C)CC3)cc12 | -4 | 17* | 1 | -7 | -2 | -1
Cc1nnc(SCc2nc3ccccc3[nH]2)s1 | 0 | 18* | -7 | -9 | 29* | -1 | GFP quench dose=>68
NC(=O)C1CCN(CC(=O)Nc2ccccc2Sc2ccccc2)CC1 | -1 | 7.3* | -4 | -5 | 11* | 2
O=C(c1ccccc1)c1ccc(OCC(O)CN2CCN(S(=O)(=O)N3CCCCC3)CC2)cc1 (stereo not given) | -8 | 6.7* | 0 | 14 | 0 | 0
O=C(Nc1ccc(NC(=S)NC(=O)c2ccco2)cc1)c1ccccc1 | -10 | -1 | 7 | 12 | . | .
Nc1nc(-c2ccc([N+](=O)[O-])cc2)cc(=O)[nH]1 | -2 | 13* | -11 | -7 | 11* | 0
Cn1cc(CCOCc2ccccn2)c2ccccc21 | -7 | . | 9 | 9 | . | .
CCCCC(=O)Nc1ccc(C(=O)N2CCCC(C(=O)OCC)C2)cc1 (stereo not given) | -3 | 7.3* | -17 | 1 | 2 | 1
CCOC(=O)c1sc2nc(C)nc(NCCc3ccc(S(N)(=O)=O)cc3)c2c1C | -4 | -2 | -3 | -2 | . | .
OCC[C@@H]1C[C@@H](O)[C@H](O)[C@@]2(Cc3ccccc3CO2)O1 | -2 | 8.9* | 5 | -3 | -2 | -1
Cc1ccc(CCNC(=O)c2ccc(NC3=NC4CS(=O)(=O)CC4S3)cc2)cc1 (stereo not given) | -2 | 8.5* | -1 | -10 | 9.3* | 0
Cc1c(C(=O)NCc2ccc(Cl)c(Cl)c2)sc(=O)n1Cc1ccc(S(=O)(=O)N(C)C)cc1 | 0 | 0 | 3 | 0 | . | .
O=C(Nc1cccnc1)c1cccc(S(=O)(=O)N2CCc3ccccc32)c1 | -4 | -1 | 9 | 10 | . | .
CCOC(=O)COc1ccc(S(=O)(=O)NCc2ccco2)cc1 | -2 | 3 | -6 | 2 | . | .
COC(=O)c1cc2c(c3c4cc(F)ccc4n(S(=O)(=O)c4ccc(OC)cc4)c13)C(=O)N(Cc1ccccc1OC)C2 | -4 | . | 4 | 2 | . | .
Cc1cc(N2CCN(CC(C)(C)O)C[C@H]2C)ccc1N1CCN(Cc2ccccc2)[C@@H](C)C1 | -8 | . | 11 | 6 | . | .
O=C(Nc1ccc2c(c1)OCCO2)C(c1ccc(C(F)(F)F)cc1)n1c(=O)c(-c2cc3ccccc3[nH]2)nc2ccccc21 (stereo not given) | -4 | . | 10 | 7 | . | .
Cc1ccn(CC(=O)N2CCCC(C(=O)c3cccc4ccccc34)C2)n1 (stereo not given) | 4 | 1 | -3 | 8 | . | .
CC(=O)NC1=NN(C(C)=O)C(C)(c2ccc(C)o2)S1 (stereo not given) | -6 | 0 | -3 | 1 | . | .
COc1ccc(C(=O)C2CCCN(Cc3cnc(N4CCOCC4)s3)C2)cc1F (stereo not given) | -5 | -2 | 7 | 6 | . | .
SMILES | GalR3 antagonist | Rin1-Abl PPI inh | ARFGAP1 inh | ASAP1 inh | Rin1 Abl conf | GFP quencher | others
Cc1cccnc1N=O | -1 | . | 5 | 15 | . | .
CNC12CCc3cc(OC)c(OC)c(c31)-c1cc3c(cc1C2)OCO3 (stereo not given) | -1 | . | -7 | 9 | . | .
O=C(NC1CCCC1)c1ccc(CS(=O)Cc2ccccc2Cl)o1 (stereo not given) | -2 | 18* | 9 | 1 | 0 | 0
COc1ccc(NC(=S)N2CCN(C/C=C/c3ccccc3)CC2)cc1 | -4 | 9.3* | 4 | -4 | -1 | -1
CC1NC(=O)NC1CCCCCC(=O)Nc1ccc(F)c(Cl)c1 (stereo not given) | 2 | 86* | -14 | -13 | 97* | 0 | GFP quench dose=>67
CC1CN(S(=O)(=O)c2cc(C(=O)NCc3ccncc3)ccc2Cl)CC(C)O1 (stereo not given) | -2 | 1 | -6 | 9 | . | .
C[C@@H]1CCCCO[C@@H](CN(C)S(=O)(=O)c2ccccc2)[C@@H](C)CN([C@H](C)CO)C(=O)c2cc(NS(=O)(=O)c3ccc(F)cc3)ccc2O1 | 0 | 51* | 6 | 6 | 60* | 0 | GFP quench dose=>68
CC(Oc1cccc(Cl)c1)C(=O)Nc1nc(-c2ccccn2)cs1 (stereo not given) | -5 | 7.1* | 3 | 0 | -1 | 1
O=S(=O)(Nc1cc2nc3ccccc3nc2n1Cc1ccccc1)c1ccc(Cl)cc1 | 7 | 30* | -14 | -8 | 28* | -2 | GFP quench dose=>68
CC(=O)Nc1ccc(S(=O)(=O)NCC2CCN(C(=O)C(=O)c3cccs3)CC2)cc1 | -6 | . | 9 | -11 | . | .
C[C@@H]1CN([C@H](C)CO)C(=O)c2cc(NC(=O)Nc3ccccc3)ccc2O[C@@H](C)CCCCO[C@H]1CN(C)S(C)(=O)=O | -4 | . | 1 | 4 | . | .
COc1ccc(OCCOc2ccccc2[N+](=O)[O-])cc1 | 6 | -3 | -1 | -4 | . | .
Oc1ccc(/C=N/Nc2ncc(Br)cn2)c(O)c1 | -2 | 12* | 5 | 10 | 9.9* | 2
Cc1cc(N2CCNC[C@@H]2C)ccc1N1CCN(Cc2ccccc2)[C@H](C)C1 | -7 | . | 2 | -7 | . | .
NS(=O)(=O)c1ccc(N=Nc2c[nH]c(=O)c(O)c2)cc1 | -8 | 18* | -8 | -6 | 14* | 24*
CC(C)(C)c1cccc(N/C(=C\C(=O)c2ccccc2)c2ccccc2)c1 | -4 | . | 10 | 5 | . | .
N#CCCN(C(=O)COC(=O)c1ccc2c(=O)n3c(nc2c1)CCC3)c1ccccc1 | 4 | 12* | 1 | -7 | 0 | -1
O=C(O)/C=C/c1ccc([N+](=O)[O-])o1 | -3 | 0 | -8 | -10 | . | .
CC1(c2ccccc2)NC(=O)N(CC(=O)Nc2ccc3c(c2)CCC3)C1=O (stereo not given) | -6 | 8.2* | 2 | 4 | -2 | 1
CN1CCN(C(=O)CSc2nc(-c3cccs3)cc(-c3cccs3)c2C#N)CC1 | . | -5 | . | . | . | .

Assay outcomes deposited in PubChem BioAssay by The Scripps Research Institute Molecular Screening Center.
